Measured values published in ChEMBL document CHEMBL1153229, “The first synthetic agonists of FFA2: Discovery and SAR of phenylacetamides as allosteric modulators” (Bioorg Med Chem Lett, 2010).
pIC50: −log10 of the molar value. Calls of active or inactive are those of the source. The calls are words filed in the database; no cut-off is given here.

Tests used:
Mus musculus = assay: Reduction in plasma free fatty acid level in overnight fasted wild type C57BL/6 mouse at 20 mg/kg, ip after 15 mins; type: functional, organism-based; design: dose 20 mg/kg
Method in brief: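 Male-unspecified C57BL6 mice, wild type or FFA2 knockout, fasted overnight. Given compound or vehicle (10% dimethyl acetamide, 10% ethanol, 30% propylene glycol, 50% saline) ip at 10 ml/kg. Tail blood sampled before and 15 minutes after injection. Plasma FFA measured by enzymatic kit. Ten animals per group; t test.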

Rattus norvegicus = assay: Clearance in Sprague-Dawley rat at 0.5 mg/kg, iv; type: ADME, organism-based; design: dose 0.5 mg/kg, route intravenous; conditions: in vivo
Method in brief: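 Male Sprague-Dawley rats dosed 0.5 mg/kg iv.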

[1] = biological target: C-X-C chemokine receptor type 4 (Homo sapiens) (UniProt P61073); assay: Agonist activity at CXCR4 up to 30 uM; type: functional
C-X-C chemokine receptor type 4 (Homo sapiens), sequence (P61073 whole entry): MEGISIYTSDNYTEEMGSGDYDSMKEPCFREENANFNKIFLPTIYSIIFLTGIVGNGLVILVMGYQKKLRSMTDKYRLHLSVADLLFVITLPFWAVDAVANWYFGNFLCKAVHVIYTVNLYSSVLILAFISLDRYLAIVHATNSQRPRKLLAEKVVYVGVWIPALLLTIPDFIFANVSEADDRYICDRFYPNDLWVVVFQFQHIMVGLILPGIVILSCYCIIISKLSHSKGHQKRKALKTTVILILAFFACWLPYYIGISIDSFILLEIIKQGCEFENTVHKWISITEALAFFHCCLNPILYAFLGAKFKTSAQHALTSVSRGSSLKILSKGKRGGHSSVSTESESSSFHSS

[2] = biological target: T1, Free fatty acid receptor 3 (Homo sapiens) (UniProt O14843); assay: Agonist activity at FFA3 receptor up to 30 uM; type: functional
T1 sequence (whole entry): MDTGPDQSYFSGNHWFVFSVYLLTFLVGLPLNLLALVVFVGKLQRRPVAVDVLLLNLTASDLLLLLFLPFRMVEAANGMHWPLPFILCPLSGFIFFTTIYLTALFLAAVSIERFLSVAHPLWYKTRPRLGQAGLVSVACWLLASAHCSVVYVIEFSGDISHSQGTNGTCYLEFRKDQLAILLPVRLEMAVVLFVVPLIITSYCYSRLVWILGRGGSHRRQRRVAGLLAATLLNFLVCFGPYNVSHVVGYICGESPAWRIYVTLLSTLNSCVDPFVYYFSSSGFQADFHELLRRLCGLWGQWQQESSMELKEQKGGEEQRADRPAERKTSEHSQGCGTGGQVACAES

[3] = biological target: T2, Free fatty acid receptor 2 (Homo sapiens, UniProt O15552); assay: Agonist activity at human FFA2 receptor expressed in CHO cells assessed as inhibition of forskolin-induced cAMP production; type: functional, cell-based
T2 sequence (O15552 whole entry): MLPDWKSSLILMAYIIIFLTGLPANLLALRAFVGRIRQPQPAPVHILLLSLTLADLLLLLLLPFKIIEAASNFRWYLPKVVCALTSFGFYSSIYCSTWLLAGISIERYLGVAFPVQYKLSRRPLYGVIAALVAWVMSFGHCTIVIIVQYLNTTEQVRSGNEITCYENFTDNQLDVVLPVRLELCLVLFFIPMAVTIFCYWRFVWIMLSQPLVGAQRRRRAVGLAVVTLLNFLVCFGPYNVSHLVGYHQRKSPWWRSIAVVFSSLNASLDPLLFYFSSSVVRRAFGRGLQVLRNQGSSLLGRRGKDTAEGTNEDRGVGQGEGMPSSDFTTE
Method in brief: (§1)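 Suspended cells, 10,000 per well, in Hank's balanced salt solution with 25 mM HEPES and 0.01% (w/v) BSA. Stimulated with forskolin (5 μM final) plus serially diluted test ligands, room temperature for 30 min. Antibody and lysis reagents then added, followed by overnight dark incubation with detection solution. Luminescence read (RLU). Efficacy expressed relative to acetate. Means of four experiments.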

[4] = biological target: T3, Free fatty acid receptor 2 (Homo sapiens) (UniProt O15552); assay: Agonist activity at human FFA2 receptor expressed in CHO cells assessed as inhibition of forskolin-induced cAMP production relative to acetate; type: functional, cell-based; method in brief: as §1
T3 sequence (whole entry): T2 sequence (O15552 whole entry)

In the case of `CC(C)[C@H](C(=O)Nc1ncc(F)s1)c1ccc(Cl)cc1`, the Activity (Mus musculus) was “Active”, the CL (Rattus norvegicus) was 43.3 mL/min/kg and the Activity [1] was “inactive”. For the same compound, the Activity [2] was “inactive”, the pIC50 [3] was 6.30 and the Efficacy [4] was 103%.
